How the values were obtained:
Type in all cases: functional, Homo sapiens
HUVEC [1] = assay: Increase in TI-PARP gene expression in HUVEC at 5 ug/ml after 4 hrs relative to control
HUVEC [2] = assay: Increase in COX2 gene expression in HUVEC at 5 ug/ml after 4 hrs relative to control
HUVEC [3] = assay: Increase in SerpinB2 gene expression in HUVEC at 5 ug/ml after 4 hrs relative to control
Outline: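 HUVEC exposed to the purified compound at 5 μg/ml. SerpinB2 mRNA quantified by real-time RT-PCR against untreated control HUVEC, reported as log2 relative quantity (log2RQ). The same SerpinB2 RT-PCR read-out guided activity-based fractionation of the herbal extract.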

HUVEC [4] = assay: Increase in CYP450, family 1, subfamily B, polypeptide 1 gene expression in HUVEC at 5 ug/ml after 4 hrs relative to control
HUVEC [5] = assay: Increase in solute carrier family 7, member 11 gene expression in HUVEC at 5 ug/ml after 4 hrs relative to control
HUVEC [6] = assay: Decrease in zinc finger and BTB domain containing 16 gene expression in HUVEC at 5 ug/ml after 4 hrs relative to control
HUVEC [7] = assay: Decrease in ATP-binding cassette, subfamily G, member 1 gene expression in HUVEC at 5 ug/ml after 4 hrs relative to control
HUVEC [8] = assay: Decrease in perlecan gene expression in HUVEC at 5 ug/ml after 4 hrs relative to control
HUVEC [9] = assay: Decrease in mesenchyme homebox2 gene expression in HUVEC at 5 ug/ml after 4 hrs relative to control
HUVEC [10] = assay: Decrease in AT rich interactive domain 1A gene expression in HUVEC at 5 ug/ml after 4 hrs relative to control

In the case of `C/C=C/C#CC#C/C=C/CCC(CCOC(C)=O)OC(C)=O` (stereo not given), the Fold change (HUVEC [1]) is reported as 2.3, the Fold change (HUVEC [2]) is reported as 2 and the Fold change (HUVEC [3]) is reported as 2. It also gave a Fold change (HUVEC [4]) of 6.5, a Fold change (HUVEC [5]) of 2.3 and a Fold change (HUVEC [6]) of -2. It also gave a Fold change (HUVEC [7]) of -1.9, a Fold change (HUVEC [8]) of -1.7 and a Fold change (HUVEC [9]) of -2.1. The Fold change (HUVEC [10]) was -1.9.

Reference: ChEMBL document CHEMBL1140583, “A polyacetylene compound from herbal medicine regulates genes associated with thrombosis in endothelial cells” (2007)
